≈ marks a conversion by molar mass, not a printed value. Calls of active or inactive are those of the source. The rule behind the calls is not given here.
Legend:
Type in all cases: functional
Proteus vulgaris [1] = assay: Antimicrobial activity against Proteus vulgaris NCIM 2027 at 500 ug/disk after 24 hrs by disk diffusion method
Procedure, shortened: (§1)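 Disc diffusion on Mueller–Hinton agar. 100 µl of bacterial suspension at 10⁸ CFU/ml is spread on the plate. Discs carry test compounds at two loadings, dissolved in DMSO; DMSO alone serves as negative control. Ofloxacin disc is the positive reference. Plates are incubated at 37 °C for 24 h, and the inhibition zone diameter is measured.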

Aspergillus fumigatus = assay: Antimicrobial activity against Aspergillus fumigatus NCIM 902 at 1000 ug/disk after 72 hrs by disk diffusion method; conditions: NCIM 902, 72 h, read-out: DIZ
Procedure, shortened: (§2)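 Disc diffusion on Sabouraud's dextrose agar. 100 µl of fungal suspension at 10⁶ CFU/ml is spread on the plate. Discs carry test compounds at two loadings in DMSO; DMSO alone is the negative control. Clotrimazole disc is the positive reference. Plates are incubated at 27 °C for 72 h, and the zone of inhibition diameter is measured.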

Bacillus cereus [2] = assay: Antimicrobial activity against Bacillus cereus NCIM 2155 at 500 ug/disk after 24 hrs by disk diffusion method; procedure, shortened: as §1
Escherichia coli [3] = assay: Antimicrobial activity against Escherichia coli NCIM 2065 at 1000 ug/disk after 24 hrs by disk diffusion method; conditions: NCIM 2065, 24 h, read-out: DIZ; procedure, shortened: as §1
Trichoderma viride [4] = assay: Antimicrobial activity against Trichoderma viride NCIM 1195 after 72 hrs by serial dilution method; conditions: NCIM 1195, 72 h
Procedure, shortened: (§3)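 MIC by broth dilution in Sabouraud's dextrose broth, run only on fungi found sensitive in the disc assay. Twofold serial dilutions were made in 1 ml broth per tube, covering 3.9 to 1000. Inoculated tubes were incubated at 27 °C for 72 h.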

Aliivibrio fischeri [5] = assay: Antimicrobial activity against Vibrio fischeri NCIM 2154 after 24 hrs by serial dilution method; conditions: NCIM 2154, 24 h
Salmonella typhimurium [6] = assay: Antimicrobial activity against Salmonella Typhimurium NCIM 2501 at 500 ug/disk after 24 hrs by disk diffusion method; conditions: for diameter of the inhibition zone (DIZ): Salmonella enterica subsp. enterica serovar Typhimurium
Procedure, shortened: (§4)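 Disc diffusion. 100 µl of bacterial suspension at 10⁸ CFU/ml was spread on Mueller–Hinton agar. Discs loaded with test compound dissolved in DMSO were placed on the lawn, with a DMSO-only disc as negative control. Plates were incubated at 37 °C for 24 h, and the inhibition zone diameter was measured.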

Aspergillus parasiticus [7] = assay: Antimicrobial activity against Aspergillus parasiticus NCIM 904 at 500 ug/disk after 72 hrs by disk diffusion method; conditions: NCIM 904, 72 h, read-out: DIZ; procedure, shortened: as §2
Salmonella typhimurium [8] = assay: Antimicrobial activity against Salmonella Typhimurium NCIM 2501 at 1000 ug/disk after 24 hrs by disk diffusion method; conditions: for diameter of the inhibition zone (DIZ): Salmonella enterica subsp. enterica serovar Typhimurium; procedure, shortened: as §4
Aspergillus parasiticus [9] = assay: Antimicrobial activity against Aspergillus parasiticus NCIM 904 at 1000 ug/disk after 72 hrs by disk diffusion method; conditions: NCIM 904, 72 h, read-out: DIZ; procedure, shortened: as §2
[10] = system: Rhodococcus corynebacterioides; assay: Antimicrobial activity against Corynebacterium rubrum NCIM 2252 at 500 ug/disk after 24 hrs by disk diffusion method; conditions: Rhodococcoides corynebacterioides, NCIM 2252, 24 h; read-out: DIZ; procedure, shortened: as §1
Aspergillus flavus [11] = assay: Antimicrobial activity against Aspergillus flavus NCIM 902 at 500 ug/disk after 72 hrs by disk diffusion method; conditions: NCIM 902, 72 h, read-out: DIZ; procedure, shortened: as §2
Proteus vulgaris [12] = assay: Antimicrobial activity against Proteus vulgaris NCIM 2027 at 1000 ug/disk after 24 hrs by disk diffusion method; procedure, shortened: as §1
Rhodotorula mucilaginosa [13] = assay: Antimicrobial activity against Rhodotorula rubra NCIM 3174 at 1000 ug/disk after 72 hrs by disk diffusion method; conditions: NCIM 3174, 72 h, read-out: DIZ
Procedure, shortened: (§5)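 Fungal disc diffusion. 100 µl of suspension at 10⁶ CFU/ml was spread on Sabouraud's dextrose agar. Discs carrying test compound in DMSO were applied, with a DMSO-only disc as negative control. Plates were incubated at 27 °C for 72 h, and the zone of inhibition diameter was measured.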

Staphylococcus [14] = assay: Antimicrobial activity against Staphylococcus albus NCIM 2178 at 1000 ug/disk after 24 hrs by disk diffusion method; procedure, shortened: as §4
Escherichia coli [15] = assay: Antimicrobial activity against Escherichia coli NCIM 2065 after 24 hrs by serial dilution method; conditions: NCIM 2065, 24 h
Procedure, shortened: (§6)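 Broth dilution MIC in nutrient broth, run only for organisms found sensitive in disc diffusion. Compounds are two-fold serially diluted in 1 ml sterile broth per tube, spanning 3.9 to 1000. Inoculated tubes are incubated at 37 °C for 24 h.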

Lipomyces lipofer [16] = assay: Antimicrobial activity against Lipomyces lipofer NCIM 3252 at 1000 ug/disk after 72 hrs by disk diffusion method; procedure, shortened: as §2
Bacillus subtilis [17] = assay: Antimicrobial activity against Bacillus subtilis NCIM 2063 at 500 ug/disk after 24 hrs by disk diffusion method; conditions: for zone of inhibition at 500 µg/disc: NCIM 2063, 24 h, read-out: DIZ; procedure, shortened: as §1
Escherichia coli [18] = assay: Antimicrobial activity against Escherichia coli NCIM 2065 at 500 ug/disk after 24 hrs by disk diffusion method; conditions: for zone of inhibition at 500 µg/disc: NCIM 2065, 24 h, read-out: DIZ; procedure, shortened: as §1
Bacillus cereus [19] = assay: Antimicrobial activity against Bacillus cereus NCIM 2155 at 1000 ug/disk after 24 hrs by disk diffusion method; procedure, shortened: as §1
Rhodotorula mucilaginosa [20] = assay: Antimicrobial activity against Rhodotorula rubra NCIM 3174 at 500 ug/disk after 72 hrs by disk diffusion method; conditions: NCIM 3174, 72 h, read-out: DIZ; procedure, shortened: as §5
Bacillus subtilis [21] = assay: Antimicrobial activity against Bacillus subtilis NCIM 2063 after 24 hrs by serial dilution method; conditions: NCIM 2063, 24 h; procedure, shortened: as §6
Lipomyces lipofer [22] = assay: Antimicrobial activity against Lipomyces lipofer NCIM 3252 at 500 ug/disk after 72 hrs by disk diffusion method; procedure, shortened: as §2
Aliivibrio fischeri [23] = assay: Antimicrobial activity against Vibrio fischeri NCIM 2154 at 500 ug/disk after 24 hrs by disk diffusion method; conditions: NCIM 2154, 24 h, read-out: DIZ; procedure, shortened: as §4
[24] = system: Rhodococcus corynebacterioides; assay: Antimicrobial activity against Corynebacterium rubrum NCIM 2252 at 1000 ug/disk after 24 hrs by disk diffusion method; conditions: Rhodococcoides corynebacterioides, NCIM 2252, 24 h; read-out: DIZ; procedure, shortened: as §1
Klebsiella aerogenes [25] = assay: Antimicrobial activity against Klebsiella aerogenes NCIM 2239 at 1000 ug/disk after 24 hrs by disk diffusion method; conditions: for zone of inhibition at 1000 µg/disc: NCIM 2239, 24 h, read-out: DIZ; procedure, shortened: as §1
Penicillium chrysogenum = assay: Antimicrobial activity against Penicillium chrysogenum NCIM 707 at 500 ug/disk after 72 hrs by disk diffusion method; procedure, shortened: as §2
Staphylococcus [26] = assay: Antimicrobial activity against Staphylococcus albus NCIM 2178 at 500 ug/disk after 24 hrs by disk diffusion method; procedure, shortened: as §4
Aliivibrio fischeri [27] = assay: Antimicrobial activity against Vibrio fischeri NCIM 2154 at 1000 ug/disk after 24 hrs by disk diffusion method; conditions: NCIM 2154, 24 h, read-out: DIZ; procedure, shortened: as §4
Aspergillus flavus [28] = assay: Antimicrobial activity against Aspergillus flavus NCIM 902 at 1000 ug/disk after 72 hrs by disk diffusion method; conditions: NCIM 902, 72 h, read-out: DIZ; procedure, shortened: as §2
Klebsiella aerogenes [29] = assay: Antimicrobial activity against Klebsiella aerogenes NCIM 2239 at 500 ug/disk after 24 hrs by disk diffusion method; procedure, shortened: as §1
Pseudomonas aeruginosa = assay: Antimicrobial activity against Pseudomonas aeruginosa NCIM 2200 at 1000 ug/disk after 24 hrs by disk diffusion method; procedure, shortened: as §1
Trichoderma viride [30] = assay: Antimicrobial activity against Trichoderma viride NCIM 1195 at 500 ug/disk after 72 hrs by disk diffusion method; conditions: NCIM 1195, 72 h, read-out: DIZ; procedure, shortened: as §5
Rhodotorula mucilaginosa [31] = assay: Antimicrobial activity against Rhodotorula rubra NCIM 3174 after 72 hrs by serial dilution method; conditions: NCIM 3174, 72 h; procedure, shortened: as §3
[32] = Salmonella enterica, NCIM 2501, 24 h, read-out: DIZ

Compound	diameter of the inhibition zone (DIZ) (Proteus vulgaris [1])	zone of inhibition at 1000 µg/disc (Aspergillus fumigatus) [mm]	zone of inhibition at 1000 µg/disc (Escherichia coli [3]) [mm]	MIC (Trichoderma viride [4]) [µg/mL]	MIC (Aliivibrio fischeri [5]) [µg/mL]	zone of inhibition at 500 µg/disc (Aspergillus parasiticus [7]) [mm]	zone of inhibition at 1000 µg/disc (Aspergillus parasiticus [9]) [mm]	zone of inhibition at 500 µg/disc [10] [mm]	zone of inhibition at 500 µg/disc (Aspergillus flavus [11]) [mm]	diameter of the inhibition zone (DIZ) (Proteus vulgaris [12])	zone of inhibition at 1000 µg/disc (Rhodotorula mucilaginosa [13]) [mm]	diameter of the inhibition zone (DIZ) (Staphylococcus [14])	MIC (Escherichia coli [15]) [µg/mL]	zone of inhibition at 500 µg/disc (Rhodotorula mucilaginosa [20]) [mm]	MIC (Bacillus subtilis [21]) [µg/mL]	diameter of the inhibition zone (DIZ) (Lipomyces lipofer [22])	zone of inhibition at 500 µg/disc (Aliivibrio fischeri [23]) [mm]	zone of inhibition at 1000 µg/disc [24] [mm]	diameter of the inhibition zone (DIZ) (Staphylococcus [26])	zone of inhibition at 1000 µg/disc (Aliivibrio fischeri [27]) [mm]	also measured
O=C1CCCC2=C1C(c1ccccc1Cl)c1ccc3ccccc3c1N2 (configuration not stated)	inactive	9	8	62.5 (≈ 174 µM)	125 (≈ 347 µM)	8	10	7	7	inactive	16	inactive	125 (≈ 347 µM)	13	62.5 (≈ 174 µM)	inactive	7	8	inactive	9	diameter of the inhibition zone (DIZ) (Bacillus cereus [2]): inactive; diameter of the inhibition zone (DIZ) (Salmonella typhimurium [6]): inactive; diameter of the inhibition zone (DIZ) (Salmonella typhimurium [8]): inactive; diameter of the inhibition zone (DIZ) (Lipomyces lipofer [16]): inactive; zone of inhibition at 500 µg/disc (Bacillus subtilis [17]): 7 mm; diameter of the inhibition zone (DIZ) (Escherichia coli [18]): inactive; diameter of the inhibition zone (DIZ) (Bacillus cereus [19]): inactive; diameter of the inhibition zone (DIZ) (Klebsiella aerogenes [25]): inactive; diameter of the inhibition zone (DIZ) (Penicillium chrysogenum): inactive; zone of inhibition at 1000 µg/disc (Aspergillus flavus [28]): 9 mm; diameter of the inhibition zone (DIZ) (Klebsiella aerogenes [29]): inactive; diameter of the inhibition zone (DIZ) (Pseudomonas aeruginosa): inactive; zone of inhibition at 500 µg/disc (Trichoderma viride [30]): 9 mm; MIC (Rhodotorula mucilaginosa [31]): 3.9 µg/mL (≈ 10.8 µM)
O=C1CCCC2=C1C(c1cccc(Cl)c1)c1ccc3ccccc3c1N2 (configuration not stated)	inactive	12	9	125 (≈ 347 µM)	62.5 (≈ 174 µM)	12	13	7	9	inactive	10	inactive	62.5 (≈ 174 µM)	8	31.2 (≈ 86.7 µM)	inactive	9	9	inactive	10	diameter of the inhibition zone (DIZ) (Bacillus cereus [2]): inactive; diameter of the inhibition zone (DIZ) (Salmonella typhimurium [6]): inactive; diameter of the inhibition zone (DIZ) (Salmonella typhimurium [8]): inactive; diameter of the inhibition zone (DIZ) (Lipomyces lipofer [16]): inactive; zone of inhibition at 500 µg/disc (Bacillus subtilis [17]): 8 mm; zone of inhibition at 500 µg/disc (Escherichia coli [18]): 7 mm; diameter of the inhibition zone (DIZ) (Bacillus cereus [19]): inactive; zone of inhibition at 1000 µg/disc (Klebsiella aerogenes [25]): 9 mm; diameter of the inhibition zone (DIZ) (Penicillium chrysogenum): inactive; zone of inhibition at 1000 µg/disc (Aspergillus flavus [28]): 11 mm; diameter of the inhibition zone (DIZ) (Klebsiella aerogenes [29]): inactive; diameter of the inhibition zone (DIZ) (Pseudomonas aeruginosa): inactive; zone of inhibition at 500 µg/disc (Trichoderma viride [30]): 8 mm; MIC (Rhodotorula mucilaginosa [31]): 62.5 µg/mL (≈ 174 µM)
CC1(C)CC(=O)C2=C(C1)Nc1c(ccc3ccccc13)C2c1cccc(Cl)c1 (configuration not stated)	inactive	9	8	15.6 (≈ 40.2 µM)	125 (≈ 322 µM)	11	12	7	9	inactive	9	inactive	125 (≈ 322 µM)	7	62.5 (≈ 161 µM)	inactive	7	8	inactive	9	zone of inhibition at 500 µg/disc (Bacillus cereus [2]; NCIM 2155, 24 h, read-out: DIZ): 9 mm; zone of inhibition at 500 µg/disc (Salmonella typhimurium [6]; [32]): 8 mm; zone of inhibition at 1000 µg/disc (Salmonella typhimurium [8]; [32]): 10 mm; zone of inhibition at 1000 µg/disc (Lipomyces lipofer [16]; NCIM 3252, 72 h, read-out: DIZ): 8 mm; diameter of the inhibition zone (DIZ) (Bacillus subtilis [17]): inactive; zone of inhibition at 500 µg/disc (Escherichia coli [18]): 7 mm; zone of inhibition at 1000 µg/disc (Bacillus cereus [19]; NCIM 2155, 24 h, read-out: DIZ): 10 mm; zone of inhibition at 1000 µg/disc (Klebsiella aerogenes [25]): 9 mm; zone of inhibition at 500 µg/disc (Penicillium chrysogenum; NCIM 707, 72 h, read-out: DIZ): 7 mm; zone of inhibition at 1000 µg/disc (Aspergillus flavus [28]): 10 mm; diameter of the inhibition zone (DIZ) (Klebsiella aerogenes [29]): inactive; diameter of the inhibition zone (DIZ) (Pseudomonas aeruginosa): inactive; zone of inhibition at 500 µg/disc (Trichoderma viride [30]): 10 mm; MIC (Rhodotorula mucilaginosa [31]): 62.5 µg/mL (≈ 161 µM)

Source: ChEMBL document CHEMBL1138564, “Microwave-induced synthesis and anti-microbial activities of 7,10,11,12-tetrahydrobenzo[c]acridin-8(9H)-one derivatives” (2009)
